This note sets out measurements from ChEMBL document CHEMBL4041461, “Discovery of 6,7-dihydro-3H-pyrano[4,3-c]isoxazol-3-ones as a new class of pathogen specific anti-leptospiral agents” (Eur J Med Chem, 2017).

≈ marks a conversion by molar mass, not a printed value. Calls of active or inactive are those of the source.

Data set [1] deals with THP-1. Kind of data set: Induction of cell death in human THP1 cells at 0.5 mM after 12 hrs by propidium iodide staining based confocal laser scanning microscopic method. Conditions: thp-1, 12 h, 500 µM. The procedure, abridged: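 THP-1 cells were treated for 12 h and then stained with propidium iodide. Apoptotic and necrotic cells were counted manually and expressed as a percentage. Untreated cells and tert-butylhydroperoxide served as controls. Data are mean ± SD of triplicates.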

Data set [2] deals with THP-1. Kind of data set: Cytotoxicity against human THP1 cells assessed as cell growth inhibition at >=75 ug/mL after 24 hrs by MTT assay. Format: cell-based. Conditions: thp-1, 24 h.
The subject of data set [3] is THP-1. The data set is described as follows: Cytotoxicity against human THP1 cells assessed as cell growth inhibition upto 25 ug/mL after 24 hrs by MTT assay. Type of data set: cell-based. Conditions: thp-1, 24 h. (In general: Tetrazolium assays rely on reduction of a dye to a coloured formazan, in cell work by metabolically active cells.)
Data set [4] concerns Leptospira interrogans serovar Autumnalis. Kind of data set: Antibacterial activity against Leptospira interrogans serovar Autumnalis N2 at 31.25 ug/mL after 2 hrs by micro dilution assay. Format: functional. A digest of the protocol:
(§1)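 Preliminary screen by broth microdilution against L. interrogans serovar Autumnalis strain N2, each compound at 500, 250, 125, 62.5 and 31.25 µg/mL. Growth at each concentration was scored as resistance (R) or inhibition (I), and the MIC was taken from these scores. Triplicates.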

The nature of data set [5]: Antibacterial activity against Leptospira interrogans serovar Grippotyphosa Moskva V after 2 hrs by micro dilution assay. Type of data set: functional.
In data set [6] the test system is Leptospira interrogans serovar Autumnalis. Kind of data set: Antibacterial activity against Leptospira interrogans serovar Autumnalis N2 at 62.5 ug/mL after 2 hrs by micro dilution assay. Format: functional. The procedure, abridged: as §1
Data set [7] concerns Leptospira interrogans. Kind of data set: Inhibition of Leptospira rRNA gene amplification assessed as thresholod cycle by SYBR Green dye-based RT-qPCR method (reference value: 11.3). (In general: In qPCR the cycle at which signal appears reflects the starting amount.)
In data set [8] the test system is Leptospira interrogans serovar Autumnalis. Kind of data set: Antibacterial activity against Leptospira interrogans serovar Autumnalis N2 at 500 ug/mL after 2 hrs by micro dilution assay. Type of data set: functional. A digest of the protocol:
as §1

Data set [9] is described as follows: Antibacterial activity against Leptospira interrogans serovar Pomona after 2 hrs by micro dilution assay. Format: functional.
Data set [10] relates to Leptospira interrogans serovar Autumnalis. The data set is described as follows: Antibacterial activity against Leptospira interrogans serovar Autumnalis N2 at 250 ug/mL after 2 hrs by micro dilution assay. Type of data set: functional. A digest of the protocol:
as §1

The nature of data set [11]: Antibacterial activity against Leptospira interrogans serovar Autumnalis N2 after 2 hrs by micro dilution assay. Type of data set: functional. Conditions: N2, 2 h.
Data set [12] in a line: Antibacterial activity against Leptospira interrogans serovar Ballum Mus 127 after 2 hrs by micro dilution assay. Conditions: Mus 127, 2 h. Type of data set: functional.
Data set [13] is described as follows: Antibacterial activity against Leptospira interrogans serovar Canicola Hond Utrecht IV after 2 hrs by micro dilution assay. Type of data set: functional.
Data set [14] has as its system Leptospira interrogans. The data set is described as follows: Antibacterial activity against Leptospira interrogans serovar Semaranga after 2 hrs by micro dilution assay. Format: functional.
The nature of data set [15]: Antibacterial activity against Leptospira interrogans serovar Canicola PAI-1 infected cyclophosphamide-treated BALB/c mouse assessed as mouse survival at 20 mg/kg, ip administered once daily for 3 days. Format: functional. Conditions: PAI-1, ip, 72 h. A digest of the protocol:
(§2)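 Cyclophosphamide-treated (Cy-)BALB/c mice were challenged with pathogenic Leptospira Canicola. They were dosed once daily for 3 days at 5, 10 or 20 mg/kg. Controls were untreated mice and doxycycline at 5 mg/kg once daily. Survival was recorded to the end of the study period. Kidneys were checked by 16S qPCR and by re-isolation in EMJH semi-solid medium.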

Data set [16] has as its system Leptospira interrogans serovar Autumnalis. The data set is described as follows: Antibacterial activity against Leptospira interrogans serovar Autumnalis N2 at 125 ug/mL after 2 hrs by micro dilution assay. Type of data set: functional. A digest of the protocol: as §1
Data set [17] deals with Leptospira interrogans serovar Canicola. The data set is described as follows: Antibacterial activity against Leptospira interrogans serovar Canicola PAI-1 infected cyclophosphamide-treated BALB/c mouse assessed as inhibition of bacterial renal colonization at 20 mg/kg,ip by RT-qPCR analysis. Format: functional, organism-based. A digest of the protocol: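 Cyclophosphamide-treated BALB/c mice were infected with pathogenic serovar Canicola, then dosed once daily for 3 days at 5, 10 or 20 mg/kg. Controls were untreated mice and doxycycline at 5 mg/kg once daily. Leptospiral load in kidney tissue was measured by qPCR for renal colonization.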

Data set [18] can be described thus: Antibacterial activity against Leptospira interrogans serovar Bataviae Swart after 2 hrs by micro dilution assay. Format: functional.
A short description of data set [19]: Antibacterial activity against Leptospira interrogans serovar Canicola PAI-1 infected cyclophosphamide-treated BALB/c mouse assessed as mouse survival at 5 mg/kg, ip administered once daily for 3 days. Conditions: PAI-1, ip, 72 h. Type of data set: functional. The procedure, abridged: as §2
Data set [20] can be described thus: Antibacterial activity against Leptospira interrogans serovar Icterohaemorrhagiae RGA after 2 hrs by micro dilution assay. Type of data set: functional.
The subject of data set [21] is THP-1. The data set is described as follows: Induction of cell death in human THP1 cells at >= 75 ug/mL after 12 hrs by propidium iodide staining based confocal laser scanning microscopic method. Conditions: thp-1, 12 h. The procedure, abridged: (§3)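 THP-1 cells were exposed for 12 h to a range of concentrations, then stained with propidium iodide. PI-positive apoptotic and necrotic cells were counted manually and expressed as a percentage. Controls were untreated cells and tert-butylhydroperoxide. Mean ± SD of triplicates.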

Data set [22] concerns Leptospira interrogans serovar Canicola. The data set is described as follows: Antibacterial activity against Leptospira interrogans serovar Canicola PAI-1 infected cyclophosphamide-treated BALB/c mouse assessed as inhibition of bacterial renal colonization at 20 mg/kg,ip using EMJH semi solid medium. Format: functional, organism-based. A digest of the protocol: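 Kidneys came from infected cyclophosphamide-treated BALB/c mice dosed once daily for 3 days, including at 20 mg/kg, alongside untreated infected controls. Leptospires were re-isolated by culturing kidney material in semi-solid EMJH medium.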

Data set [23] in a line: Antibacterial activity against Leptospira interrogans serovar Pyrogenes Salinem after 2 hrs by micro dilution assay. Type of data set: functional.
A short description of data set [24]: Antibacterial activity against Leptospira interrogans serovar Hardjo Hardjoprajitno after 2 hrs by micro dilution assay. Type of data set: functional.
A short description of data set [25]: Antibacterial activity against Leptospira interrogans serovar Hebdomadis after 2 hrs by micro dilution assay. Format: functional.
A short description of data set [26]: Antibacterial activity against Leptospira interrogans serovar Australis Ballico after 2 hrs by micro dilution assay. Format: functional.
Data set [27] is described as follows: Antibacterial activity against Leptospira interrogans serovar Javanica Poi after 2 hrs by micro dilution assay. Format: functional.
Data set [28] relates to THP-1. Kind of data set: Induction of cell death in human THP1 cells upto 25 ug/mL after 12 hrs by propidium iodide staining based confocal laser scanning microscopic method. Conditions: thp-1, 12 h. A digest of the protocol:
as §3

For the compound `CC(C)(C)OO` [TERT-BUTYL HYDROPEROXIDE], the Activity entry in data set [1] is “Toxic”.

Usually MIC stands for the smallest concentration in the dilution series that meets the test's criterion for growth inhibition. For the compound `CC1(C)CC2=NOC(=O)C2=C(c2cccs2)O1`, the Activity entry in data set [2] is “Toxic”; in data set [3], “Non-Toxic”; in data set [7] it was 18.5; in data set [21], “Toxic”; in [28] it was “Non-Toxic”. The result in [4], in data set [6] and in [16] was inactive. Also, the MIC in data set [5] was 250 µg/mL (≈ 1000 µM); in data set [9], 250 µg/mL (≈ 1000 µM); in data set [11], 250 µg/mL (≈ 1000 µM); in data set [12], 250 µg/mL (≈ 1000 µM); in [13], 62.5 µg/mL (≈ 251 µM); in [18], 250 µg/mL (≈ 1000 µM). For the same compound, the MIC turned out to be 250 µg/mL (≈ 1000 µM) in [20]; 125 µg/mL (≈ 501 µM) in [23]; 250 µg/mL (≈ 1000 µM) in data set [24]; 250 µg/mL (≈ 1000 µM) in data set [25]; 250 µg/mL (≈ 1000 µM) in data set [26]; 250 µg/mL (≈ 1000 µM) in data set [27]. Further, the result in data set [8] and in data set [10] was Active. The MIC result in data set [14] is “inactive”. The survival at 20 mg/kg in data set [15] worked out at 95%. Besides, the inhibition result in [17] and in [22] was “Active” each time. Also, the survival at 5 mg/kg in data set [19] was found to be 20%.
